Assay outcomes from PubChem.
A selection: hits, their analogues and other compounds. The true share with any hit is near 2%.
STAT3 activator – increases IL-6 driven STAT3 reporter signal | U3A cells, IL-6 STAT3-luciferase reporter, luminescence; 100% = signal with IL-6 EC80 alone | activation (% of control), % at 5.6 µM | 0.91% of 190,000 active;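 active means activation above the screen-wide mean of compound activation plus 3 SD, cut at about 130% in these data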;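 further: 0% = background luminescence of wells with medium and substrate only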
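Assay system – human STAT1-deficient U3A cells with stable STAT3-luciferase reporter · Also added – IL-6 (33 ng/mL) · Schedule – compound 1 h, then IL-6 6 h at 37 °C · Technique – reporter luminescence signal · Evaluation – % activation versus median of IL-6-stimulated wells · Benchmarks – IL-6-only wells as 100% reference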
STAT1 blocker – reduces IFN-gamma driven STAT1 reporter signal | AID 920 | inhibition, % at 5.5 µM | 0.35% of 200,000 active | NIH 3T3 STAT1-luciferase reporter, luminescence;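 active means inhibition above a set limit, the mean inhibition across all tested compounds plus 3 SD, cut at about 34% in these data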;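 further: 0% = IFN-gamma with DMSO and 100% = IFN-gamma with 300 µM nifuroxazide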
HSP90 inh – inhibitors of HSP90 luciferase refolding in rabbit reticulocyte lysate. luciferase refolding luminescence, 3 h. inhibition, % at 5.6 µM. 0.91% of 290,000 active. AID 1789;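 active means inhibition above the screen-wide mean plus 3 SD, computed separately per campaign, cut at about 16% in these data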;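 further: 0% = DMSO wells and 100% = 60 µM geldanamycin wells; inhibitors lower the luminescence because luciferase stays unfolded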
STAT3 inh-1 – inhibitors of IL-6 induced STAT3 signaling | AID 862 | 0.89% of 190,000 active | U3A cells, IL-6 STAT3-luciferase reporter, luminescence; host cell line lacks STAT1 | inhibition, % at 5.5 µM;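 active means inhibition above the mean inhibition across all screened compounds plus 3 SD, cut at about 44% in these data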;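 further: 0% = DMSO only wells and 100% = 100 µM nifuroxazide control wells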
STAT3 inh-2 – confirmation of STAT3 signaling inhibitors; shares compounds with STAT3 inh-1; U3A cells, IL-6 STAT3 luciferase reporter, luminescence; cell line lacks STAT1; inhibition, % at 5.7 µM; 45% of 1,200 active;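 active means inhibition above the hit cutoff computed for the primary STAT3 screen, cut at about 44% in these data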;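 further: 0% = IL-6 plus DMSO and 100% = IL-6 plus nifuroxazide control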
NFkB inh STAT3ct – counter-screen for STAT3 inhibitors: NF-kappaB inhibition; shares compounds with STAT3 inh-1; HEK293T NF-kB luciferase reporter, TNF-alpha induced; inhibition, % at 5.7 µM; 36% of 1,200 active; AID 1308;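 active means inhibition above the mean of solvent-only control wells plus 3 SD, cutoff set per campaign, cut at about 13% in these data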;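 further: 0% = TNF-alpha with DMSO and 100% = TNF-alpha with MG high control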
STAT1 inh STAT3c – STAT1 inhibition in STAT3 inhibitor counter-screen. shares compounds with STAT3 inh-1. NIH 3T3 STAT1-luciferase reporter, IFN-gamma induced, luminescence. inhibition, % at 5.7 µM. 27% of 1,200 active;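 active means inhibition above the mean plus 3 SD of solvent-only control wells, limit set per screening run, cut at about 16% in these data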;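 further: 0% = DMSO with IFN-gamma and 100% = nifuroxazide control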
HSP90 inh confirm – confirmation of HSP90 inhibitors. shares compounds with HSP90 inh. rabbit reticulocyte lysate, luciferase refolding luminescence, 3 h. inhibition, % at 5.9 µM. 64% of 2,300 active; in the data active means inhibition above about 18%;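 further: 0% = vehicle wells and 100% = reference inhibitor wells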
FLuc counter – firefly luciferase inhibition, HSP90 counter-screen; shares compounds with HSP90 inh; purified native firefly luciferase, luminescence; inhibition, % at 5.9 µM; 48% of 2,300 active; AID 1847;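 active means inhibition above the mean inhibition of all tested sample wells plus 3 SD, cut at about 10% in these data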;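 further: 0% = DMSO with luciferase and 100% = wells lacking luciferase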
Target sequence (P08659 whole entry, looked up): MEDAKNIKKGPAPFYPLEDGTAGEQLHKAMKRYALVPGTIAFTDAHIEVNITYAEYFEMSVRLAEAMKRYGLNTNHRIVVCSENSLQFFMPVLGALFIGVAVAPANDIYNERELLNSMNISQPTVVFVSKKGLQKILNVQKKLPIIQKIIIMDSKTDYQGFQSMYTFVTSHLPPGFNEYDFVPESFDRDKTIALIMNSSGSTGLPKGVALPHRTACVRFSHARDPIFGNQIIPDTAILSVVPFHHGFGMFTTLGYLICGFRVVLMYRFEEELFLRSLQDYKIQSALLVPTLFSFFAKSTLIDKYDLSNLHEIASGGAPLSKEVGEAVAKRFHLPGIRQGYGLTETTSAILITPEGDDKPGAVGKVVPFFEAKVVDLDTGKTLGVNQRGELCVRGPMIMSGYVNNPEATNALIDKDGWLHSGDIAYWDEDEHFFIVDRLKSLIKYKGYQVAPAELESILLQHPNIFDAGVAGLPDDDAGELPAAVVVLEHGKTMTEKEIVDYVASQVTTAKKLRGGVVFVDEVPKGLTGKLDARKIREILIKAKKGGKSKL
* marks the source's active call; other numbers are inactive results; nt = no result given.

SMILES | STAT3 activator | STAT1 blocker | HSP90 inh | STAT3 inh-1 | STAT3 inh-2 | NFkB inh STAT3ct | STAT1 inh STAT3c | others
CC1=C(OC(=O)C(C)(C)C)C(C)(C)C(c2ccccc2)OC1=O (configuration not stated) | 105.6 | 2.4 | 1.0 | -9.5 | nt | nt | nt
CCCOc1ccc(Cn2cnc3ccccc32)cc1 | 62.5 | 14.5 | 4.0 | 47.6* | 28.7 | -1.1 | 7.3
Cc1cc(C(=O)COC(=O)C2COc3ccccc3O2)c(C)n1CC1CCCO1 (configuration not stated) | 99.6 | 0.8 | 9.1 | 6.3 | nt | nt | nt
CC(C)(C)c1ccc(-n2ncc3c2CCCC3NC(=O)CCCn2cncn2)cc1 (configuration not stated) | nt | nt | 0.6 | nt | nt | nt | nt
Cc1ccc(C(=O)COC(=O)c2cccs2)cc1 | 64.5 | 24.7 | -3.6 | 46.7* | 5.7 | -23.4 | -65.8
Cc1cccc(C)c1NC(=O)N1CCN(c2nc3ccccc3s2)CC1 | 55.0 | 3.8 | -1.2 | 56.5* | 56.8* | 8.3 | 4.4
NS(=O)(=O)c1ccc(CCNc2ncnc3sccc23)cc1 | 55.5 | 22.4 | -0.9 | 53.8* | 47.5* | 12.8 | 23.1*
Cc1ccc2nc(NC(=O)c3cccs3)sc2c1 | 44.1 | -29.9 | 18.8* | 70.1* | 33.9 | -6.8 | -128.7 | HSP90 inh confirm=40.1*;FLuc counter=37.9*
CC(C)(C)c1ccc(NC(=O)C2CCCN(c3cnccn3)C2)cc1 (configuration not stated) | nt | nt | 1.3 | nt | nt | nt | nt
CCCCN(C)C(=O)Cn1nc(Cc2ccncc2)c2ccccc2c1=O | nt | nt | 0.4 | nt | nt | nt | nt
CCC(C(=O)Nc1ccc(C(=O)Nc2ccccc2C(=O)O)cc1)c1ccccc1 (configuration not stated) | nt | nt | -3.0 | nt | nt | nt | nt
COc1cc(/C=C(\C#N)C(=O)N2CCOCC2)ccc1OCc1ccccc1 | 84.2 | -12.0 | 2.0 | 24.6 | nt | nt | nt
Cc1cc2nn(-c3ccccc3)nc2cc1NC(=O)c1cccs1 | 104.8 | -46.6 | -5.2 | -2.5 | nt | nt | nt
O=c1c(Cl)c(Cl)cnn1Cc1ccccc1Cl | 62.8 | 6.3 | -0.6 | 47.5* | 55.5* | 26.7* | 20.0*
CC(C)(C)N1CC(C(=O)Nc2cccc(Cl)c2Cl)CC1=O (configuration not stated) | nt | nt | -1.1 | nt | nt | nt | nt
CCN1CCCC1CNC(=O)c1[nH]c2ccc(OC)cc2c1C (configuration not stated) | nt | nt | 3.2 | nt | nt | nt | nt
Cc1nc(-c2coc3cc(O)c(C)cc3c2=O)cs1 | 58.3 | 10.7 | 18.1* | 52.7* | 27.7 | -0.2 | -79.9 | HSP90 inh confirm=52.2*;FLuc counter=51.3*
COCCn1c(C)cc(C(=O)COC(=O)c2n[nH]c3ccccc23)c1C | 33.8 | 29.1 | 44.0* | 83.4* | 51.3* | 23.4* | -19.6 | HSP90 inh confirm=66.5*;FLuc counter=69.3*
CCCc1cnc(N2CCN(C(=O)c3c(-c4ccccc4)noc3C)CC2)nc1 | nt | nt | 2.7 | nt | nt | nt | nt
CCN1CCN(C(=S)c2ccc(-c3ccccc3)cc2)CC1 | 63.5 | 10.9 | 1.6 | 46.6* | 43.3 | 3.9 | 5.6
CCc1ccc(/C=N/NC(=O)c2cc(-c3ccccc3OC)nc3ccccc23)s1 | 122.2 | 1.2 | -1.8 | -28.8 | nt | nt | nt
COC(=O)c1ccc(-c2nc3ccc(C)cc3o2)cc1 | 46.9 | -21.8 | 10.7 | 67.7* | 42.8 | -30.2 | -81.6
CCn1nc(C)c([N+](=O)[O-])c1C(=O)NNC(=O)c1ccccc1Cl | nt | nt | -0.5 | nt | nt | nt | nt
Cc1ccc(NC(=O)CSc2nnc(-c3cccs3)o2)cc1S(=O)(=O)N(C)C | 97.2 | -14.5 | -2.8 | 9.2 | nt | nt | nt
COc1cccc(NC(=O)CCC(=O)Nc2ccc3nc(N4CCOCC4)cc(C)c3c2)c1 | nt | nt | -2.0 | nt | nt | nt | nt
SMILES | STAT3 activator | STAT1 blocker | HSP90 inh | STAT3 inh-1 | STAT3 inh-2 | NFkB inh STAT3ct | STAT1 inh STAT3c | others
Cc1ccc[n+](CC(=O)Nc2cc(C(F)(F)F)ccc2Cl)c1 | 98.4 | 3.2 | 0.0 | 7.7 | nt | nt | nt
O=C(CCCOc1ccccc1)N1CCCCC1 | 62.4 | -0.8 | 34.0* | 48.2* | 7.0 | -8.0 | -74.4 | HSP90 inh confirm=65.8*;FLuc counter=52.5*
CC(C)c1ccc2oc(-c3ccc(N)cc3)nc2c1 | 36.2 | 27.8 | 22.6* | 77.7* | 32.1 | 5.1 | -88.0 | HSP90 inh confirm=49.6*;FLuc counter=46.3*
Cc1ccc(CNS(=O)(=O)c2c(C(=O)N3CCCCC3)c(C)n(C)c2C)o1 | nt | nt | -0.7 | nt | nt | nt | nt
O=C(Nc1nc(-c2ccc(Cl)s2)cs1)c1ccncc1 | 48.8 | 1.6 | -0.9 | 66.5* | 56.4* | 12.2 | 10.1
Cc1c(C(=O)Nc2ccc3c(c2)OCCO3)sc2nc(-c3ccccc3)cn12 | 59.5 | 34.3* | 2.6 | 51.0* | 42.3 | 1.7 | 10.4
COc1ccc(C(=O)N2CCCC(Nc3ccc(C(C)C)cc3)C2)c(OC)n1 (configuration not stated) | nt | nt | 2.7 | nt | nt | nt | nt
CCc1ccc(-n2c(=S)sc3c(=O)n(-c4ccccc4C)c(SCC(=O)O)nc32)cc1 | nt | nt | -7.3 | nt | nt | nt | nt
C/C(N)=C(/C#N)C(=O)CSc1nnc(-c2ccc3c(c2)OCO3)o1 | 62.6 | -36.8 | 3.8 | 48.0* | 18.4 | -9.0 | -96.9
CC(=O)Nc1ccc(SCC(=O)c2cc(C)n(-c3ccccc3F)c2C)cc1 | 54.6 | -50.7 | 0.7 | 53.6* | 22.4 | -40.0 | -114.7
CCC(=O)N1c2ccc(S(=O)(=O)N3CCN(c4cc(C)ccc4C)CC3)cc2CC1C (configuration not stated) | nt | nt | -0.5 | nt | nt | nt | nt
COc1cc(S(=O)(=O)NCCCN2CCOCC2)ccc1-n1cnnn1 | 93.1 | 2.4 | 0.6 | 13.2 | nt | nt | nt
CCc1c(C)c2ccc(OCC(=O)OC(C)C)c(C)c2oc1=O | 54.4 | 6.9 | 3.3 | 55.5* | 48.4* | 2.5 | 6.9
NC(=O)CSc1nnc(-c2ccc3c(c2)OCO3)o1 | 92.9 | -14.1 | 5.5 | 8.7 | nt | nt | nt
CN(C)c1ccc(C(=S)Nc2ccccc2)cc1 | 52.9 | -43.9 | 56.8* | 57.2* | 23.2 | -36.8 | -108.6 | HSP90 inh confirm=64.7*;FLuc counter=-4.6
CS(=O)(=O)c1ccc2nc(NC(=O)c3cccs3)sc2c1 | 53.4 | 13.0 | 18.4* | 58.6* | 17.3 | -7.4 | -59.8 | HSP90 inh confirm=36.7*;FLuc counter=23.0*
Cc1cccc(Nc2nc3c(s2)CCCC3)c1 | 106.8 | -71.8 | -7.9 | -9.4 | nt | nt | nt
Cc1ccc(NC(=O)CN(C)CC(=O)Nc2ccccc2Oc2ccccc2)cc1 | 104.5 | 3.2 | 5.4 | -4.2 | nt | nt | nt
COc1ccc([N+](=O)[O-])cc1NC(=O)CCN1CCOCC1 | nt | nt | -2.5 | nt | nt | nt | nt
CN1CCN(c2ncnc3c2cnn3-c2ccc(Cl)cc2)CC1 | 60.3 | 4.4 | 41.9* | 52.7* | 5.1 | -16.9 | -97.0
Cc1cc(C(=O)COC(=O)c2n[nH]c3ccccc23)c(C)n1CC1CCCO1 (configuration not stated) | 46.9 | 0.8 | 51.5* | 64.4* | 19.5 | -4.6 | -70.3 | HSP90 inh confirm=55.2*;FLuc counter=54.3*
O=C(O)c1cccc(N/N=C/c2cc(Br)cc(Br)c2O)c1 | 129.5 | -34.5 | 12.1 | -39.3 | nt | nt | nt
O=C1C(=C2SCCCS2)CC/C1=C\c1ccc(F)cc1 | 10.8 | 30.7 | 53.8* | 114.9* | 92.6* | 81.4* | -1.5 | HSP90 inh confirm=92.5*;FLuc counter=86.2*
